Measurements taken from ChEMBL document CHEMBL4177768, “Synthesis and Biological Evaluation of Derivatives of Indoline as Highly Potent Antioxidant and Anti-inflammatory Agents” (J Med Chem, 2018).
Calls of active or inactive are those of the source. The rule behind the calls is not given here.

Columns and labels:
[1] = Cytotoxicity against mouse RAW264.7 cells assessed as cell viability at 10^-8 M after 24 hrs by MTT assay relative to control; format: cell-based; details: read-out: Activity
How it was run: (§1)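 RAW 264.7 cells, seeded at 1×10^4 cells/mL and incubated 24 h, were exposed to compound from 1 pM to 100 nM. Viability was read by MTT (final 0.5 mg/mL, 1 h at 37 °C), with formazan dissolved in DMSO and OD at 570 nm. Results are compared with medium-only cells.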

RAW264.7 [2] = assay: Antiinflammatory activity in mouse RAW264.7 cells assessed as reduction in LPS-induced nitric oxide production at 1 pM to 100 nM incubated for 2 hrs prior to LPS challenge measured after 24 hrs by Griess assay; format: functional, cell-based
How it was run: (§2)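 RAW 264.7 macrophages were plated at 1×10^5 per well, grown overnight and washed with PBS. Compounds in water (final 1 pM-100 nM, medium with 2% FCS) were added 2 h at 37 °C before E. coli 0111:B4 LPS, 2.5 µg/mL. TNF-α was sampled at 8 h; IL-6 and nitrite (Griess) at 24 h. ELISA was used for cytokines. Values are % of the LPS + medium value in each experiment. Budesonide was the reference. 2-3 experiments, 6 wells per concentration.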

RAW264.7 [3] = assay: Antiinflammatory activity in mouse RAW264.7 cells assessed as reduction in LPS-induced IL-6 production at 10 pM incubated for 2 hrs prior to LPS challenge measured after 24 hrs by ELISA; format: functional; set-up: scale not given: the % may be the effect or the level left; how it was run: as §2
RAW264.7 [4] = assay: Antiinflammatory activity in mouse RAW264.7 cells assessed as reduction in LPS-induced TNF-alpha production at 10 pM incubated for 2 hrs prior to LPS challenge measured after 8 hrs by ELISA; format: functional; set-up: scale not given: the % may be the effect or the level left; how it was run: as §2
RAW264.7 [5] = assay: Antiinflammatory activity in mouse RAW264.7 cells assessed as reduction in LPS-induced TNF-alpha production at 1 pM to 100 nM incubated for 2 hrs prior to LPS challenge measured after 8 hrs by ELISA; format: functional, cell-based; how it was run: as §2
[6] = Cytotoxicity against mouse RAW264.7 cells assessed as cell viability at 10^-12 M after 24 hrs by MTT assay relative to control; format: cell-based; details: read-out: Activity; how it was run: as §1
RAW264.7 [7] = assay: Cytoprotective activity against H2O2-induced oxidative stress in mouse RAW264.7 cells assessed as cell viability at 1 pM incubated for 2 hrs prior to H2O2 addition measured after 24 hrs by MTT assay (reference value: 68 to 72.8%); format: functional; details: read-out: Activity
RAW264.7 [8] = assay: Antiinflammatory activity in mouse RAW264.7 cells assessed as reduction in LPS-induced nitric oxide production at 10 pM incubated for 2 hrs prior to LPS challenge measured after 24 hrs by Griess assay; format: functional; set-up: scale not given: the % may be the effect or the level left; how it was run: as §2
[9] = Cytotoxicity against mouse RAW264.7 cells assessed as cell viability at 10^-10 M after 24 hrs by MTT assay relative to control; format: cell-based; details: read-out: Activity; how it was run: as §1
[10] = Cytotoxicity against mouse RAW264.7 cells assessed as cell viability at 10^-7 M after 24 hrs by MTT assay relative to control; format: cell-based; details: read-out: Activity; how it was run: as §1
[11] = Cytotoxicity against mouse RAW264.7 cells assessed as cell viability at 10^-9 M after 24 hrs by MTT assay relative to control; format: cell-based; details: read-out: Activity; how it was run: as §1
[12] = Cytotoxicity against mouse RAW264.7 cells assessed as cell viability at 10^-11 M after 24 hrs by MTT assay relative to control; format: cell-based; details: read-out: Activity; how it was run: as §1
Mus musculus [13] = assay: Antiinflammatory activity in Balb/C mouse assessed as reduction in LPS-induced IL6 production in brain at 0.1 to 10 umol/kg, sc administered LPS 15 mins post compound treatment measured after 4 hrs by ELISA; format: functional, organism-based
Mus musculus [14] = assay: Antiinflammatory activity in Balb/C mouse assessed as reduction in LPS-induced IL6 production in liver at 0.1 to 10 umol/kg, sc administered LPS 15 mins post compound treatment measured after 4 hrs by ELISA; format: functional, organism-based
Mus musculus [15] = assay: Antiinflammatory activity in Balb/C mouse assessed as reduction in LPS-induced IL6 production in plasma at 0.1 to 10 umol/kg, sc administered LPS 15 mins post compound treatment measured after 4 hrs by ELISA; format: functional, organism-based
How it was run: (§3)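 Male Balb/C mice, 7-8 weeks old, given compound sc (0.1, 1 or 10 µmoles/kg) or saline. LPS 10 mg/kg was given ip 15 min later, and mice were killed 4 h after that. Spleens were homogenized in PBS with protease inhibitor and centrifuged at 14,000 g, 4 °C. Cytokines in plasma and tissue supernatants were measured by ELISA, with protein by BCA. Dexamethasone 5.6 µmoles/kg was the reference. n = 8-10 mice per treatment.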

RAW264.7 [16] = assay: Antiinflammatory activity in mouse RAW264.7 cells assessed as reduction in LPS-induced IL-6 production at 1 nM incubated for 2 hrs prior to LPS challenge measured after 24 hrs by ELISA; format: functional; set-up: scale not given: the % may be the effect or the level left; how it was run: as §2
Mus musculus [17] = assay: Antiinflammatory activity in Balb/C mouse assessed as reduction in LPS-induced TNF-alpha production in spleen at 0.1 to 10 umol/kg, sc administered LPS 15 mins post compound treatment measured after 4 hrs by ELISA; format: functional, organism-based; how it was run: as §3
Mus musculus [18] = assay: Acute toxicity in Balb/C mouse assessed as change in water intake at 100 umol/kg, sc measured over 72 hrs; format: organism-based; details: in vivo
How it was run: (§4)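 Male Balb/C mice, 24-28 g, groups of 3; single sc injection of compound at 100 μmoles/kg or saline (1 mL/100 g). Food and water intake, body weight and general activity monitored over 72 h against saline-injected animals.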

Mus musculus [19] = assay: Acute toxicity in Balb/C mouse assessed as change in activity at 100 umol/kg, sc measured over 72 hrs; format: organism-based; details: in vivo; how it was run: as §4
Mus musculus [20] = assay: Antiinflammatory activity in Balb/C mouse assessed as reduction in LPS-induced TNF-alpha production in plasma at 0.1 to 10 umol/kg, sc administered LPS 15 mins post compound treatment measured after 4 hrs by ELISA; format: functional, organism-based; how it was run: as §3
RAW264.7 [21] = assay: Cytoprotective activity against H2O2-induced oxidative stress in mouse RAW264.7 cells assessed as decrease in LDH release at 1 pM incubated for 2 hrs prior to H2O2 addition by colorimetric assay relative to control; format: functional; set-up: scale not given: the % may be the effect or the level left
How it was run: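 RAW 264.7 cells were seeded and pretreated with compound before H2O2 100 µM, in serum-free medium. Collected medium was centrifuged and incubated with reaction mix 30 min at room temperature. LDH was measured as NADH formation by colorimetric read at 490 nm. n = 8-10 replicates per concentration.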

Mus musculus [22] = assay: Antiinflammatory activity in Balb/C mouse assessed as reduction in LPS-induced IL6 production in spleen at 0.1 to 10 umol/kg, sc administered LPS 15 mins post compound treatment measured after 4 hrs by ELISA; format: functional, organism-based; how it was run: as §3
Mus musculus [23] = assay: Acute toxicity in Balb/C mouse assessed as change in food intake at 100 umol/kg, sc measured over 72 hrs; format: organism-based; details: in vivo; how it was run: as §4
RAW264.7 [24] = assay: Antiinflammatory activity in mouse RAW264.7 cells assessed as reduction in LPS-induced TNF-alpha production at 1 nM incubated for 2 hrs prior to LPS challenge measured after 8 hrs by ELISA; format: functional; set-up: scale not given: the % may be the effect or the level left; how it was run: as §2
RAW264.7 [25] = assay: Cytoprotective activity against H2O2-induced oxidative stress in mouse RAW264.7 cells assessed as decrease in LDH release at 1 pM incubated for 2 hrs prior to H2O2 addition by colorimetric assay relative to control; set-up: scale not given: the % may be the effect or the level left
Mus musculus [26] = assay: Acute toxicity in Balb/C mouse assessed as change in body weight at 100 umol/kg, sc measured over 72 hrs; format: organism-based; details: in vivo; how it was run: as §4
RAW264.7 [27] = assay: Antiinflammatory activity in mouse RAW264.7 cells assessed as reduction in LPS-induced nitric oxide production at 1 nM incubated for 2 hrs prior to LPS challenge measured after 24 hrs by Griess assay; format: functional; set-up: scale not given: the % may be the effect or the level left; how it was run: as §2
RAW264.7 [28] = assay: Cytoprotective activity against H2O2-induced oxidative stress in mouse RAW264.7 cells assessed as decrease in caspase-3 activity at 1 pM incubated for 4 hrs prior to H2O2 addition measured after 90 mins by caspase-GloR reagent-based luminescence assay relative to control; format: functional; set-up: scale not given: the % may be the effect or the level left
How it was run: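 RAW 264.7 macrophages were pretreated with compound (1 pM or 1 nM) 4 h before H2O2 100 µM. Medium was replaced with fresh DMEM after 90 min and plates were incubated overnight. Caspase-Glo 3/7 reagent was added and luminescence read after 30 min at room temperature. Mean ± SD, 4-6 replicates.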

COC(=O)CCN1CCc2cc(Cl)ccc21.Cc1ccc(S(C)(=O)=O)cc1
viability at 24 h, 0.01 µM [1]: 107% | Activity (RAW264.7 [2]): Active | Activity (RAW264.7 [3]): 50% | Activity (RAW264.7 [4]): 50% | Activity (RAW264.7 [5]): Active | viability at 24 h, 1e-06 µM [6]: 108% | viability at 1 pM (RAW264.7 [7]): 89.7% | Activity (RAW264.7 [8]): 50% | viability at 24 h, 0.0001 µM [9]: 104% | viability at 24 h, 0.1 µM [10]: 105% | viability at 24 h, 0.001 µM [11]: 104% | viability at 24 h, 1e-05 µM [12]: 106%

CC(C)NCCCN1CCc2ccccc21.Cl.Cl
Activity (Mus musculus [13]): Dose-dependent effect | viability at 24 h, 0.01 µM [1]: 90.9% | Activity (Mus musculus [14]): Dose-dependent effect | Activity (Mus musculus [15]): Dose-dependent effect | Activity (RAW264.7 [2]): Dose-dependent effect | Activity (RAW264.7 [16]): 50% | Activity (Mus musculus [17]): Dose-dependent effect | Activity (Mus musculus [18]): Non-Toxic | Activity (Mus musculus [19]): Non-Toxic | Activity (Mus musculus [20]): Dose-dependent effect | Activity (RAW264.7 [21]): 16% | Activity (Mus musculus [22]): Dose-dependent effect | Activity (RAW264.7 [5]): Dose-dependent effect | Activity (Mus musculus [23]): Non-Toxic | viability at 24 h, 1e-06 µM [6]: 93.3% | Activity (RAW264.7 [24]): 50% | viability at 1 pM (RAW264.7 [7]): 98.5% | Activity (RAW264.7 [25]): 16% | viability at 24 h, 0.0001 µM [9]: 99.2% | viability at 24 h, 0.1 µM [10]: 91.9% | Activity (Mus musculus [26]): Non-Toxic | Activity (RAW264.7 [27]): 50% | viability at 24 h, 0.001 µM [11]: 92.1% | Activity (RAW264.7 [28]): 60% | viability at 24 h, 1e-05 µM [12]: 102%
